Experimental data reported in ChEMBL document CHEMBL5316336, “Development of Human Carbonic Anhydrase II Heterobifunctional Degraders” (J Med Chem, 2023).
Each block holds one compound with its values, some of them ahead of it. Calls of active or inactive are those of the source. The rule behind the calls is not given here.

Legend:
Assay type in all cases: cell-based
[1] = target: Carbonic anhydrase 2 (Homo sapiens) (UniProt P00918); experiment: Induction of in carbonic anhydrase-2 HEK293 cells assessed as degradation of carbonic anhydrase-2 at 5 uM measured after 24 hrs by Western blot analysis
Outline: (§1)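 HEK293 cells (DMEM, 10% FBS, 37 °C, 5% CO2) plated at 2 × 10⁶/well, dosed in DMSO (0.5% final) 24 h before lysis at ~90% confluency. 30–50 μg lysate protein on SDS-PAGE, blotted with anti-hCAII and anti-β-actin, Cy5 secondary. hCAII/β-actin ratio normalized to DMSO wells, as % DMSO.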

[2] = target: T1, Protein cereblon/Carbonic anhydrase 2 (Homo sapiens, UniProt P00918+Q96SW2); experiment: Protac activity at CRBN/CA-2 in HEK293 cells assessed as degradation of carbonic anhydrase-2 measured after 24 hrs by Western blot analysis; settings: dose <= 15.0 µM
Outline: (§2)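 Nine-point dose response, 5 pM to 15 μM, in HEK293 cells for 24 h before lysis, three biological replicates; Western blot with hCAII normalized to β-actin and DMSO vehicle. DC50 (95% CI) and DMax from least-squares sigmoidal fit of concentrations below the hook region; log(inhibitor) vs response, three-parameter fit.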

[3] = target: T1, Protein cereblon/Carbonic anhydrase 2; experiment: Protac activity at CRBN/CA-2 in HEK293 cells assessed as degradation of carbonic anhydrase-2; outline: as §2
[4] = target: T1, Protein cereblon/Carbonic anhydrase 2; experiment: Protac activity at CRBN/CA-2 in HEK293 cells assessed as degradation of carbonic anhydrase-2 at 15 uM measured after 24 hrs by Western blot analysis relative to control; outline: as §1
[5] = target: T1, Protein cereblon/Carbonic anhydrase 2; experiment: Protac activity at CRBN/CA-2 in HEK293 cells assessed as degradation of carbonic anhydrase-2 at 50 pM measured after 24 hrs by Western blot analysis; outline: as §1
[6] = target: T1, Protein cereblon/Carbonic anhydrase 2; experiment: Protac activity at CRBN/CA-2 in HEK293 cells assessed as degradation of carbonic anhydrase-2 at 50 nM preincubated for 1 hr with MG-132 followed by compound addition and measured after 6 hrs by Western blot analysis
Outline: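 HEK293 cells pretreated 1 h with MG-132 at 1 μM, then 50 nM compound for 6 h; hCAII by Western blot, hCAII/β-actin relative to DMSO controls.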

[7] = target: T1, Protein cereblon/Carbonic anhydrase 2; experiment: Protac activity at CRBN/CA-2 in HEK293 cells assessed as degradation of carbonic anhydrase-2 at 50 nM by Western blot analysis; settings: time lower 0.0 hrs, time upper […]
Outline: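 HEK293 cells given 50 nM compound for 0–48 h time course; hCAII abundance by Western blot, hCAII/β-actin normalized to DMSO vehicle.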

[8] = target: T1, Protein cereblon/Carbonic anhydrase 2; experiment: Protac activity at CRBN/CA-2 in HEK293 cells assessed as degradation of carbonic anhydrase-2 at 50 nM preincubated for 1 hr with acetazolamide followed by compound addition and measured after 6 hrs by Western blot analysis
[9] = target: T1, Protein cereblon/Carbonic anhydrase 2; experiment: Protac activity at CRBN/CA-2 in HEK293 cells assessed as degradation of carbonic anhydrase-2 at 50 nM preincubated for 1 hr with lenalidomide followed by compound addition and measured after 6 hrs by Western blot analysis

Activity [1]: inactive
Compound: CS(=O)(=O)c1ccc(C(=O)NCCCOCCOCCOCCCNc2cccc3c2C(=O)N(C2CCC(=O)NC2=O)C3=O)cc1 (stereo not given)

Activity [2]: Dose-Dependent Effect
EC50 [3]: 245 nM
Activity [4]: 100%
Compound: NS(=O)(=O)c1ccc(C(=O)NCCCOCCOCCOCCCNc2cccc3c2C(=O)N(C2CCC(=O)NC2=O)C3=O)cc1 (stereo not given)

Activity [1]: inactive
Compound: CN1C(=O)CCC(N2C(=O)c3cccc(NCCCOCCCCOCCCNC(=O)c4ccc(S(N)(=O)=O)cc4)c3C2=O)C1=O (stereo not given)

Activity [5]: Active
Activity [6]: inactive
Activity [7]: Dose-Dependent Effect
Activity [8]: inactive
Activity [9]: inactive
Compound: NS(=O)(=O)c1ccc(C(=O)NCCCCCCCCCCCCNc2cccc3c2C(=O)N(C2CCC(=O)NC2=O)C3=O)cc1 (stereo not given)

Activity [1]: inactive
Compound: CS(=O)(=O)c1ccc(C(=O)NCCCOCCCCOCCCNc2cccc3c2C(=O)N(C2CCC(=O)NC2=O)C3=O)cc1 (stereo not given)

Activity [2]: Dose-Dependent Effect
EC50 [3]: 5 nM
Activity [4]: 100%
Compound: NS(=O)(=O)c1ccc(C(=O)NCCCOCCCCOCCCNc2cccc3c2C(=O)N(C2CCC(=O)NC2=O)C3=O)cc1 (stereo not given)

Activity [1]: inactive
Compound: CN1C(=O)CCC(N2C(=O)c3cccc(NCCCOCCOCCOCCCNC(=O)c4ccc(S(N)(=O)=O)cc4)c3C2=O)C1=O (stereo not given)
